Laboratory results reported in ChEMBL document CHEMBL4732155 (Eur J Med Chem, 2021).
The source made the active and inactive calls. No cut-off for these calls is given here. Where a SMILES comes first, the peptide text is derived from it. [ ]: non-standard residue; d: D form. The star is where a group is joined. Cbz = O=C(OCc1ccccc1)*

Legend:
[1] = target: T1, Transitional endoplasmic reticulum ATPase (Homo sapiens, UniProt P55072); assay: Inhibition of His6-tagged p97 (unknown origin) expressed in Escherichia coli BL21 (DE3) assessed as reduction in ATPase activity measured after 60 mins by biomol green reagent based assay
In short: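 His6-p97 expressed in E. coli BL21(DE3), purified by Ni-NTA and gel filtration (500–600 kDa fractions, ≥95% pure). Phosphate read by Biomol Green at 635 nm. Eight-dose titrations; IC50 from six replicates. Thiol tests added DTT or cysteine during preincubation.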
Target sequence in this assay (P55072 whole entry): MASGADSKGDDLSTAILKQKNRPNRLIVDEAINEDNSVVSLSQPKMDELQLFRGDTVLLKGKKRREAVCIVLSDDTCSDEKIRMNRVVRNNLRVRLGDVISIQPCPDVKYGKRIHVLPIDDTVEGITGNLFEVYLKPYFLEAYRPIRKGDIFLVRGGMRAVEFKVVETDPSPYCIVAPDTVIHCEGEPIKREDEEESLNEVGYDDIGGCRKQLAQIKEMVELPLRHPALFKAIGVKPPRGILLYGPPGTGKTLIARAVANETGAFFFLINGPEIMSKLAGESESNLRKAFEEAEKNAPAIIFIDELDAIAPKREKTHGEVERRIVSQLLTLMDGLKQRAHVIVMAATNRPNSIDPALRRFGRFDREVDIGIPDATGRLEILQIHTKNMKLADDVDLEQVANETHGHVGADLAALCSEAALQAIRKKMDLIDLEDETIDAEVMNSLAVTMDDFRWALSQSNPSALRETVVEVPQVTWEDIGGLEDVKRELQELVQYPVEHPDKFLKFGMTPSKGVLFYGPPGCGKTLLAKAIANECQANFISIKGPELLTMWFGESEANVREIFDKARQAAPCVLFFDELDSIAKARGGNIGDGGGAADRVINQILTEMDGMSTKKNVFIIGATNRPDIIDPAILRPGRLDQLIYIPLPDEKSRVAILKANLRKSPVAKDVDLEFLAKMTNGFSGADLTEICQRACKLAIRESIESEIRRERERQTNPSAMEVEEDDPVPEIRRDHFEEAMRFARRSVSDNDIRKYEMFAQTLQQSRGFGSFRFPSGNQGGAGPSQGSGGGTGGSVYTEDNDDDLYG

[2] = Inhibition of proteasomal turnover of p97-independent ODD-luciferase reporter substrate in human HeLa cells incubated for 120 mins by luciferase reporter gene assay; assay type: functional, cell-based; details: 2 h
In short: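 HeLa cells co-expressing UbG76V-GFP and ODD-Luc were seeded at 5000/well in clear DMEM with 2.5% FBS. They were pretreated with 4 μM MG132 for 60 min at 37 °C, washed with PBS, then given cycloheximide plus compound for 120 min at 37 °C and washed. GFP was read by high-content confocal imaging, then luminescence after 10 min with D-luciferin at r.t. IC50 was fitted from quadruplicates.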

[3] = target: T1, Transitional endoplasmic reticulum ATPase; assay: Inhibition of p97 in human HeLa cells assessed as reduction in proteasomal turnover of p97-dependent reporter substrate UbG76V-GFP incubated for 120 mins by GFP fluorescence imaging
Target sequence in this assay (P55072 whole entry): as above

[4] = Selectivity ratio of IC50 for antiproliferative activity against NMS-873-resistant human HCT-116 cells to IC50 for antiproliferative activity against human HCT-116 cells; assay type: functional
[5] = Inhibition of yeast Cdc48 T532C mutant assessed as reduction in ATPase activity measured after 60 mins by biomol green reagent based assay; parameters: species or system Saccharomyces cerevisiae
In short: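 Yeast Cdc48 ATPase activity with 200 μM ATP in Tris pH 7.4 buffer containing MgCl2, EDTA, TCEP and Triton X-100, 60 min at room temperature. Biomol Green read at 635 nm. Eight-dose titration; IC50 from six replicates.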

[6] = target: T1, Transitional endoplasmic reticulum ATPase; assay: Irreversible inhibition of p97 in human HeLa cells assessed as reduction in p97-dependent reporter substrate UbG76V-GFP degradation preincubated followed by washout and measured after 17 hrs by luciferase reporter gene assay; assay type: cell-based; details: in the assay text read “GFP fluorescence assay” for “luciferase reporter gene assay”
In short: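 HeLa cells expressing UbG76V-GFP/ODD-Luc, 5000 cells/well in DMEM with 2.5% FBS. Pretreated with 4 μM MG132 for 60 min at 37 °C, PBS-washed, then given cycloheximide plus compound for 120 min. After washout, GFP decay followed in cycloheximide for an additional 17 h. GFP read by high-content imaging; luciferase read with D-luciferin; quadruplicates.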
Target sequence in this assay (P55072 2-806 limits assumed): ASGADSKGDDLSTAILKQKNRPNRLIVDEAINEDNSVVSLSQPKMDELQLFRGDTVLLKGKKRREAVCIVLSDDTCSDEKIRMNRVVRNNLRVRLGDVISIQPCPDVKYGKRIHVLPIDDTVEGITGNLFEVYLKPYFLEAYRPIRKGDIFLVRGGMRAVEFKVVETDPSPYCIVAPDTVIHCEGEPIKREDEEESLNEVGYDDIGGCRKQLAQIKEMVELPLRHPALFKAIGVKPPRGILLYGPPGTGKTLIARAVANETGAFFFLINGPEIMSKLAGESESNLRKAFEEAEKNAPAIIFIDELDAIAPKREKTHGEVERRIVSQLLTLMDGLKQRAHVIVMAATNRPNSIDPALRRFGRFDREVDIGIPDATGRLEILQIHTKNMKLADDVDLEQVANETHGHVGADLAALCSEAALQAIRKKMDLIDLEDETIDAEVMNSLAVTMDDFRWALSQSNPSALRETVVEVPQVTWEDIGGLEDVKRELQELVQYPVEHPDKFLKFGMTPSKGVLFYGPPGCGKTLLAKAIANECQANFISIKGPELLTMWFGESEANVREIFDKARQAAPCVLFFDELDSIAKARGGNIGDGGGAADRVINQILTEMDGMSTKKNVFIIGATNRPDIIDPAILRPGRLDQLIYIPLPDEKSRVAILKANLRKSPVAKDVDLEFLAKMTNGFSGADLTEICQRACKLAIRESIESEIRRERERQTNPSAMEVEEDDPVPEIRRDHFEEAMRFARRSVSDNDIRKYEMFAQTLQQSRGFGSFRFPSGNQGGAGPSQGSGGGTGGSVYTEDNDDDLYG

inhibition [6]	SMILES	IC50 [1] [µM]	IC50 [2] [µM]	IC50 [3] [µM]	Selectivity ratio [4]	IC50 [5] [µM]
	Cc1ccc(C(=O)C#Cc2ccccc2)cc1	0.2	5.2	3.4		
	Cc1cc(OCc2nnc(SC3CCCC3)n2-c2cccnc2)ccc1-c1ccc(S(C)(=O)=O)cc1				4.5	
	CC(C)(C)n1nc(-c2ccc3ccccc3c2)c2c(N)ncnc21	> 100	> 30	> 30		> 100
	C=CC(=O)Nc1ncnc2c1c(-c1ccc3ccccc3c1)nn2C(C)(C)C	3	> 30	2		24
	C=CC(=O)N(C(=O)C=C)c1ncnc2c1c(-c1ccc(-c3ccccc3)cc1)nn2C(C)(C)C	0.9	> 30	6.1		
inactive	CC(C)C[C@@H](C=O)NC(=O)[C@@H](CC(C)C)NC(=O)[C@H](CC(C)C)NC(=O)OCc1ccccc1 (Cbz-Leu-[dL]-Leu-aldehyde)					
	CNc1ncnc2c1c(-c1ccc3ccccc3c1)nn2C(C)(C)C	> 50	> 30	> 30		
	C=CC(=O)Nc1ncnc2c1c(-c1ccc(-c3ccccc3)cc1)nn2C(C)(C)C	2.8	> 30	2.1		
	O=[N+]([O-])/C=C/c1c(F)c(F)c(F)c(F)c1F	2.4	2.1	2.7		
	O=[N+]([O-])/C=C/c1cccnc1	0.7	3	2.9		
	C=CC(=O)Nc1ccc2ncnc(Nc3ccc(-c4ccccc4)cc3)c2c1	10	11	18		
	C=CC(=O)N(C(=O)C=C)c1ncnc2c1c(-c1ccc3ccccc3c1)nn2C(C)(C)C	1.3	> 30	2.5		22
	Cc1ccc(-c2c(C(=O)CF)n(CCCO)c3ncnc(N)c23)cc1	> 30	39	47		
	O=[N+]([O-])/C=C/c1cccc([N+](=O)[O-])c1	1.2	4	1.7		
	COc1cc(/C=C/[N+](=O)[O-])ccc1O	13	5	6.8		
	CC(C)(C)n1nc(-c2ccc(-c3ccccc3)cc2)c2c(N)ncnc21	> 50	> 30	> 30		
	C=CC(=O)N(C(=O)C=C)c1ncnc2c1c(-c1ccccc1)nn2C(C)(C)C	1.1	> 30	5.4		26
	Cc1ccc(-c2c(C(=O)CCl)n(CCCO)c3ncnc(N)c23)cc1	3.9	4	5.8		
	O=[N+]([O-])/C=C/c1ccc(F)c(Br)c1	1.7	2	1.8		
	O=C(O)/C=C/c1ccc2c(c1)OCO2	> 30	> 30	> 30		
	CCC(=O)Oc1ccc(/C=C/[N+](=O)[O-])cc1OC	3.4	1.6	4.3		
	CC1(C)C(N(O)C(=O)Nc2ccc(Cl)cc2)N(c2ccc(Cl)cc2)C(=O)N1CC(=O)N/N=C/C=C/c1ccc([N+](=O)[O-])o1 (stereo not given)	> 30		3.7		
	O=[N+]([O-])/C=C/c1ccc2c(c1)OCO2	1.7	3.9	1.6		
	COc1cc(/C=C/[N+](=O)[O-])ccc1OC(C)=O	3.6	2.3	5.7		
	CC(C)(C)n1nc(-c2ccccc2)c2c(N)ncnc21	> 100	> 30	> 30		> 100
	COc1cc(/C=C/[N+](=O)[O-])ccc1OC(=O)c1ccccc1	2	10	5.7		
	COc1ccc(/C=C/[N+](=O)[O-])cc1OC	3.1	1.8	1.9		
	CC(C)(C)n1nc(-c2ccccc2)c2c(NC(=O)CCl)ncnc21	4.5	> 30	31		35
